According to ChEMBL document CHEMBL1131070, “Synthesis and antiallergic activity of dimethyl-2-(phenylcarbamoyl)ethylsulfonium p-toluenesulfonate derivatives” (J Med Chem, 1998):

Key:
Rattus norvegicus [1] = test: Inhibitory activity against the homologous Passive Cutaneous Anaphylaxis (PCA) in rat, administered at a dose of 100 mg/kg intraperitoneally; format: functional; settings: ip, route intraperitoneal
In short: (§1)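 Rat anti-DNP-As serum (raised with DNP-coupled ascaris plus killed Bordetella pertussis; titer about 1:256 by 48-h PCA) diluted 20-fold in 0.9% saline, given intradermally as 0.1 mL at three shaved-back sites of normal rats, with saline on the other side. After 48 h, 1.0 mL of 0.25% Evans blue containing 2.0 mg of antigen given iv. Read-out is % inhibition ± SD.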

Rattus norvegicus [2] = test: Inhibition of the homologous passive cutaneous anaphylaxis (PCA) in rat, administered at a dose of 50 mg/kg intraperitoneally; format: functional; settings: ip, route intraperitoneal; in short: as §1
Rattus norvegicus [3] = test: Inhibition of homologous Passive Cutaneous Anaphylaxis in rat, following 20 mg/kg i.p. administration.; format: functional; settings: po, in the assay text read “p.o.” for “i.p.”; in short: as §1
[4] = Lethal dose (LD50) determined in male ddY mice; format: toxicity; settings: mouse, in vivo
In short: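 Acute toxicity by the up-down method, five animals per determination, with LD50 reported in mg/kg.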

Rattus norvegicus [5] = test: Inhibitory activity against the homologous Passive Cutaneous Anaphylaxis (PCA) in rat, administered at a dose of 50 mg/kg perorally; format: functional; settings: route oral; in short: as §1
Rattus norvegicus [6] = test: Inhibitory activity against the homologous Passive Cutaneous Anaphylaxis (PCA) in rat, administered at a dose of 20 mg/kg perorally; format: functional; settings: route oral; in short: as §1

C[S+](C)CCC(=O)NC1CCCCC1
inhibition in vivo at 100 mg/kg (Rattus norvegicus [1]): 17%
inhibition in vivo at 50 mg/kg (Rattus norvegicus [2]): 9%

C[S+](C)CCC(=O)Nc1ccc(CC(=O)O)cc1
inhibition in vivo at 20 mg/kg (Rattus norvegicus [3]): 14.9%
inhibition in vivo at 50 mg/kg (Rattus norvegicus [2]): 25.5%

CCCCOCC(O)COc1ccc(NC(=O)CC[S+](C)C)cc1 (centres undefined)
inhibition in vivo at 20 mg/kg (Rattus norvegicus [3]): 7.9%
inhibition in vivo at 50 mg/kg (Rattus norvegicus [2]): 4.4%

CC(O)COc1ccc(NC(=O)CC[S+](C)C)cc1.Cc1ccc(S(=O)(=O)[O-])cc1 (centres undefined)
LD50 [4]: 495 mg/kg

COc1ccc(NC(=O)CC[S+](C)C)cc1
inhibition in vivo at 20 mg/kg (Rattus norvegicus [3]): -4.4%
inhibition in vivo at 50 mg/kg (Rattus norvegicus [2]): 17.4%

CCOCC(O)COc1ccc(NC(=O)CC[S+](C)C)cc1 (centres undefined) [SUPLATAST TOSILATE]
inhibition in vivo at 20 mg/kg (Rattus norvegicus [3]): 28.9%
inhibition in vivo at 50 mg/kg (Rattus norvegicus [2]): 35.5%

C[S+](C)CCC(=O)Nc1ccc(C(F)(F)F)cc1
inhibition in vivo at 20 mg/kg (Rattus norvegicus [3]): -7.8%
inhibition in vivo at 50 mg/kg (Rattus norvegicus [2]): -10.3%

C[S+](C)CCC(=O)Nc1ccc(OCC(O)CO)cc1.Cc1ccc(S(=O)(=O)[O-])cc1 (centres undefined)
inhibition in vivo at 50 mg/kg (Rattus norvegicus [5]): 18.6%
LD50 [4]: 1040 mg/kg
inhibition in vivo at 20 mg/kg (Rattus norvegicus [3]): 38.7%
inhibition in vivo at 20 mg/kg (Rattus norvegicus [6]): 1.4%
inhibition in vivo at 50 mg/kg (Rattus norvegicus [2]): 34.9%

C[S+](C)CCC(=O)Nc1ccc(OCCCO)cc1.Cc1ccc(S(=O)(=O)[O-])cc1
LD50 [4]: 324 mg/kg

C[S+](C)CCC(N)=O
inhibition in vivo at 100 mg/kg (Rattus norvegicus [1]): 13.7%
inhibition in vivo at 50 mg/kg (Rattus norvegicus [2]): 2.4%

Cc1ccc(NC(=O)CC[S+](C)C)cc1
inhibition in vivo at 20 mg/kg (Rattus norvegicus [3]): 18.9%
inhibition in vivo at 50 mg/kg (Rattus norvegicus [2]): 22%

C[S+](C)CCC(=O)Nc1ccc(Cl)cc1
inhibition in vivo at 20 mg/kg (Rattus norvegicus [3]): -0.2%
inhibition in vivo at 50 mg/kg (Rattus norvegicus [2]): 0.3%

C[S+](C)CCC(=O)Nc1ccc(F)cc1
inhibition in vivo at 20 mg/kg (Rattus norvegicus [3]): 4%
inhibition in vivo at 50 mg/kg (Rattus norvegicus [2]): 1.2%

C[S+](C)CCC(=O)Nc1ccc(O)cc1
inhibition in vivo at 20 mg/kg (Rattus norvegicus [3]): 21.9%
inhibition in vivo at 50 mg/kg (Rattus norvegicus [2]): 9.7%

CCCOc1ccc(NC(=O)CC[S+](C)C)cc1.Cc1ccc(S(=O)(=O)[O-])cc1
LD50 [4]: 97 mg/kg
inhibition in vivo at 20 mg/kg (Rattus norvegicus [3]): 13.8%
inhibition in vivo at 50 mg/kg (Rattus norvegicus [2]): 29.8%

CCOCC(COc1ccc(NC(=O)CC[S+](C)C)cc1)OC(C)=O (centres undefined)
inhibition in vivo at 20 mg/kg (Rattus norvegicus [3]): 35.1%
inhibition in vivo at 50 mg/kg (Rattus norvegicus [2]): 30.2%

CCCOCC(O)COc1ccc(NC(=O)CC[S+](C)C)cc1 (centres undefined)
inhibition in vivo at 20 mg/kg (Rattus norvegicus [3]): 16.3%
inhibition in vivo at 50 mg/kg (Rattus norvegicus [2]): 13.8%

CCOCC(COc1cccc(NC(=O)CC[S+](C)C)c1)OC(C)=O (centres undefined)
inhibition in vivo at 20 mg/kg (Rattus norvegicus [3]): 18.2%
inhibition in vivo at 50 mg/kg (Rattus norvegicus [2]): 17.7%

COCC(O)COc1ccc(NC(=O)CC[S+](C)C)cc1 (centres undefined)
inhibition in vivo at 20 mg/kg (Rattus norvegicus [3]): 17.7%
inhibition in vivo at 50 mg/kg (Rattus norvegicus [2]): 24.8%

CCOCC(COc1ccccc1NC(=O)CC[S+](C)C)OC(C)=O (centres undefined)
inhibition in vivo at 20 mg/kg (Rattus norvegicus [3]): -2%
inhibition in vivo at 50 mg/kg (Rattus norvegicus [2]): 20%

C[S+](C)CCC(=O)Nc1ccc(OCC(O)COc2ccccc2)cc1 (centres undefined)
inhibition in vivo at 20 mg/kg (Rattus norvegicus [3]): 14.4%
inhibition in vivo at 50 mg/kg (Rattus norvegicus [2]): 4.6%

CCOCC(COc1ccc(NC(=O)CC[S+](C)C)cc1)OCC (centres undefined)
inhibition in vivo at 20 mg/kg (Rattus norvegicus [3]): 0.1%
inhibition in vivo at 50 mg/kg (Rattus norvegicus [2]): 5.1%

C[S+](C)CCC(=O)Nc1ccccc1
inhibition in vivo at 100 mg/kg (Rattus norvegicus [1]): 27.1%
inhibition in vivo at 50 mg/kg (Rattus norvegicus [2]): -8.3%

COCC(COc1ccc(NC(=O)CC[S+](C)C)cc1)OC (centres undefined)
inhibition in vivo at 20 mg/kg (Rattus norvegicus [3]): 17.9%
inhibition in vivo at 50 mg/kg (Rattus norvegicus [2]): 10.5%

C[S+](C)CCC(=O)Nc1ccc(OCC(O)COC2CCCCC2)cc1 (centres undefined)
inhibition in vivo at 20 mg/kg (Rattus norvegicus [3]): 10.2%
inhibition in vivo at 50 mg/kg (Rattus norvegicus [2]): -7.4%

CC(=O)c1ccc(NC(=O)CC[S+](C)C)cc1
inhibition in vivo at 20 mg/kg (Rattus norvegicus [3]): 9%
inhibition in vivo at 50 mg/kg (Rattus norvegicus [2]): 25.1%
